Laboratory results published in paper PMC5816172 (Proceedings of the National Academy of Sciences of the …, 2018).
Entries after “also recorded” stand apart in the source; their conditions may differ. Like-named read-outs stand apart in the source and are kept apart here.

Tests used:
NLRP3 inflammasome = NLRP3 inflammasome stimulation of human monocyte-derived macrophages; format: cell-based; settings: Macrophage
NLRP3-ASC = NLRP3-ASC (Mus musculus, UniProt Q8R4B8); assay: Immunoprecipitation of NLRP3-ASC association in J774A.1 cells; format: cell-based; settings: J774A.1, LPS and nigericin
Human recombinant NLRP3 = Human recombinant NLRP3 (Homo sapiens, UniProt Q96P20); assay: NLRP3 ATPase activity; format: biochemical; settings: cell-free, 1 and 10 µM
Summary of the method: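 Cell-free ATPase activity of recombinant NLRP3 was measured with test compound (n = 3). Bay11-7082 and 3,4-methylenedioxy-β-nitrostyrene served as positive-control NLRP3 inhibitors (n = 2 each).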

P2X7R = P2X7R (Homo sapiens, UniProt Q99572); assay: Whole-cell patch-clamp recordings on LPS-primed U937 cells; format: cell-based; settings: 100 µM BzATP, OLT1177 0.1 nM and 100 µM
Summary of the method: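 U937 cells on poly-L-lysine-coated dishes were primed with 1 μg/mL E. coli LPS for 5 h. Whole-cell patch clamp at room temperature, holding −60 mV. BzATP was diluted from a 100-mM stock to 100 µM in bath solution and applied by pressure microperfusion. Test compound (0.1 nM, 100 µM) was given in parallel cultures. ΔI compared by Wilcoxon signed-rank, shown as median with 25th–75th percentiles.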

AIM2 inflammasome = AIM2 inflammasome activation in J774A.1 cells; format: cell-based, mouse; settings: J774A.1, LPS and Poly(dA:dT)
Summary of the method: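 J774A.1 murine macrophages primed with LPS, then stimulated with the dsDNA analog Poly(dA:dT) for AIM2 or with flagellin for NLRC4, in the presence of test compound. Secreted mature IL-1β and TNFα were measured in supernatants. Data are mean ± SEM from three independent experiments.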

[1] = tested on: mice challenged with LPS-induced systemic inflammation; assay: In vivo LPS challenge; parameters: species or system mouse
Summary of the method: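 Male C57BL/6J mice (22–26 g) received 200 mg/kg in 200 µL saline i.p. every 12 h × 5, or saline alone. One hour after the last dose: LPS (E. coli 055:B5) 5 mg/kg i.p., killed 2 h later. Peritoneal lavage with 10 mL cold PBS, spun 1,000 × g, 5 min. Spleen, lung, liver and quadriceps homogenates spun 13,000 × g, 20 min, 4 °C; cytokines normalised to total protein. n = 7–8 per group.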

muscle metabolism = assay: Metabolomics analysis of quadriceps muscle after in vivo LPS challenge; parameters: species or system mouse; settings: mice, muscle 2 h after LPS, vs vehicle
Summary of the method: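 Mice were treated with test compound or vehicle and challenged with LPS i.p. Muscle was excised 2 h after LPS for metabolomic profiling of glutathione species, adenylates and TCA intermediates. Results are in arbitrary units, mean ± SEM, n = 3 mice per group.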

NF-κB = assay: Flow cytometry of phosphokinases in spleen cells from treated mice; format: in vivo, mouse
Summary of the method: (§1)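 Mice were given test compound or saline vehicle. Spleen-derived CD11b+CD3− cells were analysed either fresh (steady state) or after 30 min of in vitro LPS stimulation. Phosphorylation of NF-κB, IκB, IKK and IRAK4 was assessed by flow cytometry. Data are mean ± SEM.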

IKK = assay: as above; format: in vivo, mouse
Summary of the method: as §1

Human safety study = format: in vivo
Summary of the method: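 Phase 1 study in 35 healthy subjects receiving single oral doses or 8 consecutive daily doses of up to 1,000 mg. Monitoring covered treatment-emergent and non-treatment-emergent adverse events and vital signs. Serum lipids, urinalysis, liver function enzymes and acute phase proteins were compared with baseline in each cohort.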

[2] = 200 mg/kg i.p. every 12 h for five doses, 2 h after i.p. LPS 5 mg/kg
[3] = 200 mg/kg i.p. x5, 2 h after LPS, organ homogenates
[4] = fresh CD11b+CD3- spleen cells, mice 200 mg/kg i.p. x5, vs vehicle
[5] = spleen cells from treated mice, LPS 30 min ex vivo

Chain of P2X7R (Q99572 whole entry, the tested form may be a part): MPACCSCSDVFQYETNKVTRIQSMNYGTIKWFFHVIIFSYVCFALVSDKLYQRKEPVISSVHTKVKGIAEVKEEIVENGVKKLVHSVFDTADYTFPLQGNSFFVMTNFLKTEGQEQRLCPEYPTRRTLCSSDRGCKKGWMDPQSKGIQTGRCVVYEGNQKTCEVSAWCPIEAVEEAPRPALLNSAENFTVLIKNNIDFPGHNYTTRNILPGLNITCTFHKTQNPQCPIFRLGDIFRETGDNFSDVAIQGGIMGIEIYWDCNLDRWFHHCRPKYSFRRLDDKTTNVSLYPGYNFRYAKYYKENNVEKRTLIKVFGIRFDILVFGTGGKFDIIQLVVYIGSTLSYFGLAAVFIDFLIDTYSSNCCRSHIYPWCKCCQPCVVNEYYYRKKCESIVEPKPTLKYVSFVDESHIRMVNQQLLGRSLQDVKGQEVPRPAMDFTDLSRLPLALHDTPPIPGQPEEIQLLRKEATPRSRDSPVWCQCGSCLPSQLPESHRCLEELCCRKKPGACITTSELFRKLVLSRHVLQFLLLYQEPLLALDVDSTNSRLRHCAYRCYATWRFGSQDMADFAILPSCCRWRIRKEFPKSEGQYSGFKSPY
Chain of Human recombinant NLRP3 (Q96P20 whole entry): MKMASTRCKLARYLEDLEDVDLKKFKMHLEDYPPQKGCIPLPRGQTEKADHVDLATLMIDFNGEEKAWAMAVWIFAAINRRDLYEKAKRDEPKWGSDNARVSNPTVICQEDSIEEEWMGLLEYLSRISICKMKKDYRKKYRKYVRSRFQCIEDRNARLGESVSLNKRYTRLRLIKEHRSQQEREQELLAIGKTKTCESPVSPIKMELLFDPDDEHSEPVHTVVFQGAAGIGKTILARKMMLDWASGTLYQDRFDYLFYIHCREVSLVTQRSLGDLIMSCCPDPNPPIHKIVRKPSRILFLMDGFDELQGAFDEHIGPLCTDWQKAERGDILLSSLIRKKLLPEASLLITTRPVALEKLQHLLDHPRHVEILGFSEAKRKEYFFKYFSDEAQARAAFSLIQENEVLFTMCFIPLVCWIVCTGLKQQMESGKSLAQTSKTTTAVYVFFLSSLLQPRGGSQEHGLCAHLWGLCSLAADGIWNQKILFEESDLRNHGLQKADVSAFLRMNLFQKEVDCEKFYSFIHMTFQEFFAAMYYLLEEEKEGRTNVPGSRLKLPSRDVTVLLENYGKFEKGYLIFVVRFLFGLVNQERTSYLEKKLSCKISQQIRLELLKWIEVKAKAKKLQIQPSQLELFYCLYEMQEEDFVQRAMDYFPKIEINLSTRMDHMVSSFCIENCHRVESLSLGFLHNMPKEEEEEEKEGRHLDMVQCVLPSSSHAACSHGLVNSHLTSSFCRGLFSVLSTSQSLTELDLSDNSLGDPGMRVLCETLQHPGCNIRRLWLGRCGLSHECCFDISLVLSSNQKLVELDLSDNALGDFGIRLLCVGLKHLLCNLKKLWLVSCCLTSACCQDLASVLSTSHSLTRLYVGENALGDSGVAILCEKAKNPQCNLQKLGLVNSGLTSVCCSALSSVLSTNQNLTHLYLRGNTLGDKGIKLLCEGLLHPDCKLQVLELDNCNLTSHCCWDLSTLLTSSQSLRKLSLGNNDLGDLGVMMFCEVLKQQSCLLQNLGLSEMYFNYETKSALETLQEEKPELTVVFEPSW
Chain of NLRP3-ASC (Q8R4B8 whole entry): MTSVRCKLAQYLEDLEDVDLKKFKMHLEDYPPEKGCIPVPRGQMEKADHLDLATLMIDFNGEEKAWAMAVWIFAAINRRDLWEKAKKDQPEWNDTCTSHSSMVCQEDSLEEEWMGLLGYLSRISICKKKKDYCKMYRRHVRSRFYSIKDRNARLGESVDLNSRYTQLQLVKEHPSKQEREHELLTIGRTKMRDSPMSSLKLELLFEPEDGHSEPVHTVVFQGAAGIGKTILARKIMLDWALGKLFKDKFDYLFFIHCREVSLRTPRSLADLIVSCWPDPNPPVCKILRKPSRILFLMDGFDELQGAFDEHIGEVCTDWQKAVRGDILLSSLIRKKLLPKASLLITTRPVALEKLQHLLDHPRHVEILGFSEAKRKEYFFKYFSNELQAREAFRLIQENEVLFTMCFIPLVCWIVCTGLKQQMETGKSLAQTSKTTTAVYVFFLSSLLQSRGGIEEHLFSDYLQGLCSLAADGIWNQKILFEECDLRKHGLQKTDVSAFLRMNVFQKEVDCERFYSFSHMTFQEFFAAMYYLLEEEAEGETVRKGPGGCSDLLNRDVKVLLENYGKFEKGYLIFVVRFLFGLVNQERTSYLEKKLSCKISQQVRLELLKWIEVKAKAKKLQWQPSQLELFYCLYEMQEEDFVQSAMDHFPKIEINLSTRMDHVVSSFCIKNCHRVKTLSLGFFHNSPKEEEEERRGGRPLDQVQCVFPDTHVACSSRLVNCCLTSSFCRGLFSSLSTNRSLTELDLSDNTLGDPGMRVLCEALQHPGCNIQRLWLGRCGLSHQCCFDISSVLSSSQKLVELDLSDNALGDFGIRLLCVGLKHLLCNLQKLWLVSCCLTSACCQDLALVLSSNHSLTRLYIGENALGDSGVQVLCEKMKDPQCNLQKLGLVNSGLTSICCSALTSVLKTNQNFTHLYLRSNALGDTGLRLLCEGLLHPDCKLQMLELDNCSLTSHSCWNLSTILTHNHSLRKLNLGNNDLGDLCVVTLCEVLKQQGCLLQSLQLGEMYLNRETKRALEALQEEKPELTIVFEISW

## CS(=O)(=O)CCC#N [OLT1177]
NLRP3 inflammasome; read-out: maximal inhibition of IL-1β secretion
  inhibition at 1 µM: 60%
NLRP3 inflammasome; read-out: maximal inhibition of IL-18 secretion
  inhibition at 1 µM: 70%
NLRP3-ASC
  NLRP3-mediated ASC recruitment (immunoprecipitation): reduction
Human recombinant NLRP3
  ATPase activity of recombinant NLRP3: inhibited
P2X7R
  BzATP-induced ion current change (P2X7R activation): not affected
AIM2 inflammasome
  release of IL-1β and TNFα following AIM2 inflammasome activation: no effect
[1]; [2]
  reduction of peritoneal fluid CXCL1: 30%
  reduction of peritoneal fluid IL-6: 44%
  reduction of peritoneal fluid myeloperoxidase (MPO): 80%
[1]; [3]
  TNFα content in lung, liver, spleen, and skeletal muscle: no significant changes
  total IL-1β content in lung, liver, spleen, and skeletal muscle: significantly decreased
Muscle metabolism
  muscle ATP: higher levels
  muscle GSH/GSSG ratio: increased
  muscle citrate: accumulation
  muscle oxaloacetate levels: decreased
  muscle oxidized glutathione (GSSG) levels: decreased
  muscle reduced glutathione (GSH): increased
  muscle ribose phosphate levels: increased
  muscle succinate tissue levels: decreased
  muscle α-ketoglutarate steady-state levels: increased
NF-κB; [4]
  steady-state constitutive phosphorylated NFκB: significantly reduced
NF-κB; [5]
  phosphorylated NF-κB after in vitro LPS: significant reduction
IKK; [4]
  steady-state phosphorylated IKK: no statistically significant changes
IKK; [5]
  phosphorylated IKK after in vitro LPS: significant reduction
Human safety study; all cohorts incl. placebo, 100-1,000 mg single and multiple dose
  subjects reporting treatment-emergent adverse events: Seven of 35 subjects
Human safety study; all cohorts, each resolved spontaneously
  relationship of reported AEs to OLT1177 (investigator): unrelated
Human safety study; any time during the study
  hematologic or coagulation values vs baseline: No significant changes
Human safety study; oral doses up to 1,000 mg each day for 8 d
  overall safety / toxicities in healthy humans: neither adverse effects nor biochemical or hematological changes; also recorded: safe and well-tolerated; also recorded: no clinical, hematological, or organ toxicities observed
Human safety study; subjects exposed to OLT1177
  physical examination vs predrug examination: no change
